SDO1 yeast rescue – compounds rescuing growth of sdo1-depleted yeast, bone marrow failure model. S. cerevisiae sdo1-depleted JHY4D growth rescue, OD600 30 h; stronger effect = higher value; pdr5 snq2 efflux-pump mutant strain. z-score at 10 µM. 140,000 tested, 0.21% active. AID 817;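 active = z-score above 3 at both the 24 hr and the 30 hr optical density reads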
L929 necroptosis – L929 zVAD cell death inhibition | viability rescue, % at 10 µM | L929 zVAD necroptosis rescue, ATP luminescence, 24 h; with zVAD 60 µM | 220,000 tested, 0.38% active | AID 1377;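 active = activation, scaled between plate controls, above about 75%, limit read from the data; inactive = activation under that limit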
TNF necrop inh – inhibitors of TNF-alpha induced necroptosis in Jurkat FADD-/- cells. Jurkat FADD-/- TNF necroptosis rescue, ATP luminescence, 24 h; 0 = TNF only, 100 = no-TNF cells. activation (protection from cell death), % at 10 µM. 220,000 tested, 0.068% active. AID 463075;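 active = activation, meaning protection from cell death, of at least 50% relative to plate controls; inactive = activation below 50%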;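 also: necroptosis triggered by 40 ng/mL TNF-alpha added together with compound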
Rad51 HR inh – blocks human Rad51 in homologous recombination | hRad51 DNA strand exchange, fluorescence dequenching | Q06609 | inhibition, % at 10 µM | 200,000 tested, 0.085% active;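 active = inhibition above 40% at the single screening dose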
Target sequence (Q06609 whole entry, looked up): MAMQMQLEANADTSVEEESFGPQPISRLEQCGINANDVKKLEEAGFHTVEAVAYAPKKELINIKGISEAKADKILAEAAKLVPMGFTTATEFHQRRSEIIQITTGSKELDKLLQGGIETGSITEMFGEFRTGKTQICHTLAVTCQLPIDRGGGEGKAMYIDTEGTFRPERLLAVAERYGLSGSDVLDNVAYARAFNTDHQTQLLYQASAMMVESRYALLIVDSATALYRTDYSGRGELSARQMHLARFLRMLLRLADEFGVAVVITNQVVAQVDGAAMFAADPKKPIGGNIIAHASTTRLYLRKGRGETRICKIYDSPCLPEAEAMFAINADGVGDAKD
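material = hRad51 filaments on single-stranded DNA | timing = filaments 15 min 37 °C, then compound 30 min | signal = FRET fluorescence dequenching, excitation 485 nm, emission 520 nm | benchmarks = control wells and blank wells on each plate | evaluation = percent inhibition relative to plate controls and blanks | compound = 10 µM final, single point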
SDO1 rescue DR – confirmation of growth rescue in SDO1-depleted yeast, bone marrow failure; shares compounds with SDO1 yeast rescue; S. cerevisiae JHY4D (SDO1-depleted) growth rescue, OD600, 30 h; stronger effect = higher value; efflux-deficient strain, SNQ2 and PDR5 mutated; OD recovery (concentration not given with the values); 440 tested, 44% active;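 active = yeast growth recovered at 30 hours, either rising with dose fitted slope above 0.001 or with average optical density gain above 0.07, some results past the limit were not filed as active; inactive = growth falling with dose or no effect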
Hits are given with their value; - = inactive; . = no result shown; ! = a repeat was not active. Compounds with a hit are over-represented: about 0.64% of the library has one in this group of screens.

SMILES	SDO1 yeast rescue	L929 necroptosis	TNF necrop inh	Rad51 HR inh	SDO1 rescue DR
CC(C)c1ccc(/C=N/NC(=O)c2c(Cl)cnn2C)cc1	5.07	-	-	-	0.0909
CNS(=O)(=O)c1ccc2c(c1)NC(=O)C1CCCN21 (stereo not drawn)	-	-	-	.	.
CCOP(=O)(c1ccccc1)c1nc(-c2ccccc2C)oc1NCc1ccccc1 (stereo not drawn)	.	-	-	-	.
COc1ccccc1S(=O)(=O)Cc1ccc(C(=O)N2CCOCC2)o1	3.19	-	-	-	-
COc1ccc(/C=N/NC(=S)NC2CCS(=O)(=O)C2)cc1 (stereo not drawn)	11.2	-	-	-	-
Cc1ccc2[nH]c3c(c2c1)CCC3=O	-	-	-	-	.
O=C(CSc1nnc(CNC(=O)C23CC4CC(CC(C4)C2)C3)n1-c1ccc(F)cc1)Nc1ccccc1	-	-	-	-	.
CCOc1cc(C(=O)Nc2ncn[nH]2)cc(OCC)c1OCC	.	-	-	-	.
CC1CCN(C(=O)C2CCC(CNS(=O)(=O)c3cccc4cccnc34)CC2)CC1 (stereo not drawn)	9.6	-	-	.	-
Cc1cccc2c(SCC(=O)NCC3CCCO3)nc(-c3ccc(F)cc3)nc12 (stereo not drawn)	-	-	-	-	0.11
COc1cccc(-n2c(CCn3nc(C)c([N+](=O)[O-])c3C)n[nH]c2=S)c1	3.22	-	-	-	-
CC12CCC(c3c1nc1ccccc1[n+]3[O-])C2(C)C (stereo not drawn)	5.39	-	-	-	0.0801
Cc1ccccc1N1CCN(C(=O)CN2C(=O)c3ccccc3C2=O)CC1	7.38	-	-	-	0.0753
CC(=O)c1c(C)[nH]c(C(=O)OCc2ccccc2)c1C	-	-	-	-	.
CC(=O)Nc1ccccc1NC(=O)c1ccc(C)c(C)c1	.	-	-	.	.
CCCCN(CC)CCNC(=O)c1cc2c(=O)n(C)c3ccccc3c2n1C	-	-	-	-	.
O=C(c1ccc(COc2ccccc2Cl)o1)N1CCN(c2ccccc2)CC1	-	-	-	-	.
Cn1cnc([N+](=O)[O-])c1Oc1ccc2ccccc2c1	-	-	-	-	.
CCOc1cc(C=O)ccc1OCC(N)=O	.	-	-	-	.
Cc1nc(N2CCCCC2)nc(N2CCCCC2)c1C=O	.	-	-	.	.
CCCCCCCC(=O)NC(Nc1ccc(S(N)(=O)=O)cc1)C(Cl)(Cl)Cl (stereo not drawn)	3.12	-	-	-	0.104
COCc1nnc(NC(=O)c2cc(OC)c(OC)cc2[N+](=O)[O-])s1	-	.	-	-	.
Cn1c(=O)c2[nH]c(CNCc3ccccc3Cl)nc2n(C)c1=O	-	-	-	-	-
NC(=S)Nn1c(-c2ccccc2)nc2ccccc2c1=O	10.8	-	-	-	-
Cc1cccc2cc(CN(Cc3cccs3)C3(c4nnnn4C4CCCC4)CCCC3)c(=O)[nH]c12	-	-	-	-	.
SMILES	SDO1 yeast rescue	L929 necroptosis	TNF necrop inh	Rad51 HR inh	SDO1 rescue DR
CCOC(=O)CNC(=O)c1cccnc1Oc1ccc(Cl)cc1	.	-	-	-	.
COc1ccc(-n2cnc3c(cnn3CCC#N)c2=N)cc1	-	-	-	-	.
Cc1ccccc1NC(NC(=O)OCCn1c([N+](=O)[O-])cnc1C)C(Cl)(Cl)Cl (stereo not drawn)	8.32	-	-	-	0.104
c1ccc(Oc2cccc(NC3=NCCC3)c2)cc1	14.6	-	-	-	-
Cn1nc(OC(=O)Nc2ccccc2)cc1C(F)(F)F	3.29!	-	-	-	0.0766
COc1cc(/C=C2/SC(=S)N(C)C2=O)ccc1OC(=O)c1ccco1	-	-	-	-	.
COc1ccc(NC(=O)CSc2nnc(CN3CCOCC3)n2-c2ccccc2)cc1Cl	3.52	-	-	-	-
CCOCCCNC(=O)CS(=O)(=O)Cc1nc(-c2cccc(OC)c2)oc1C	11.6	-	-	-	0.073
Cc1ccsc1/C=N/Nc1nc2ccccc2s1	-	-	-	-	.
CCOC(=O)c1sc2nc3n(c(=O)c2c1C)CCC(C)CC3 (stereo not drawn)	3.99	-	-	-	-
Cc1nn(Cc2ccc(Cl)cc2)c(C)c1NC(=O)CSc1n[nH]c(C)c1[N+](=O)[O-]	12.3	-	-	.	0.0604
CCC(CC)C(=O)Nc1cc(C(=O)OC)ccc1C(=O)OC	10.1	-	-	-	-
Cn1c(=O)c2[nH]c(CN3CCN(Cc4ccccc4)CC3)nc2n(C)c1=O	-	-	-	-	.
CCOc1ccc(CCNC(=O)C2CCN(C(=O)N(C)C)CC2)cc1OCC	-	-	-	-	-
Cc1oc2cc(O)ccc2c(=O)c1-c1cnn(-c2ccccc2)c1	4.97	-	-	-	-
O=C(Nc1ccccc1)Nc1ccccc1C(=O)NCCCN1CCOCC1	.	-	-	-	.
Cn1nnnc1SCC(=O)NC1CCCCC1	-	-	-	-	-
Cc1cc(C)c(NC(=S)N2CCC(N(C)CC3CCCO3)CC2)c(C)c1 (stereo not drawn)	3.65	-	-	.	0.0961
CN(C)CCNC(=O)c1cc2c(=O)n(C)c3ccccc3c2n1C	-	-	-	-	.
CCOc1ccc(N(CC(=O)NCc2ccccc2)S(C)(=O)=O)cc1	5.54	-	-	-	0.086
Cc1ccc(-c2noc(CCC(=O)NCCN3CCOCC3)n2)cc1	-	-	-	-	0.0742
O=C(OCc1nnc(-c2ccccc2)o1)c1ccccc1	.	-	-	-	.
Cc1ncc([N+](=O)[O-])n1CCOC(=O)NC(Nc1ccc(F)cc1)C(Cl)(Cl)Cl (stereo not drawn)	.	-	-	-	.
CCOC(=O)C1CCCN(C(=O)Cc2ccc(C)cc2)C1 (stereo not drawn)	-	-	-	-	-
O=C(Cc1ccccc1)NCC(=O)N/N=C/c1ccc(Cl)cc1	.	-	-	-	.
SMILES	SDO1 yeast rescue	L929 necroptosis	TNF necrop inh	Rad51 HR inh	SDO1 rescue DR
Cc1cccc(-n2c(CCn3nc(C)c([N+](=O)[O-])c3C)n[nH]c2=S)c1	-	-	-	-	.
CCOC(=O)C1C(=O)NC(c2ccccc2)=NC1c1cccc(Br)c1 (stereo not drawn)	.	-	-	.	.
O=C(NC1CC2CCCC(C1)N2CC(=O)N1CCCc2ccccc21)C1CCCCC1 (stereo not drawn)	-	-	-	-	.
Cc1ccc(C)c(N2CCN(C(=O)CN3C(=O)c4ccccc4C3=O)CC2)c1	-	-	-	-	.
COC(=O)c1ccccc1NC(=S)NC(=O)CC(C)C	5.64	-	-	-	-
Cn1c(C(=O)NCCCN2CCc3ccccc3C2)cc2c(=O)n(C)c3ccccc3c21	-	-	-	-	.
COc1cc2c(cc1NC(=O)c1cccc([N+](=O)[O-])c1)oc1ccccc12	3.01	-	-	.	-
Cn1nc(OC(=O)Nc2cccc(Cl)c2)cc1C(F)(F)F	-	-	-	-	.
